{
  "source": "ChEMBL document CHEMBL3627646",
  "about": "“Synthesis and biological activity of amino acid derivatives of avarone and its model compound” (Bioorg Med Chem, 2015)",
  "note": "Calls of active or inactive are those of the source. The calls are words filed in the database; no cut-off is given here.",
  "data": [
    {"tested_on": "Aspergillus brasiliensis", "test": "Antifungal activity against Aspergillus brasiliensis ATCC 16404 after 24 hrs by microbroth double dilution method", "assay_type": "functional", "details": "ATCC 16404, 24 h", "units": {"MIC": "µM"}, "values": [
      {"smiles": "CC1=CCC[C@H]2[C@](C)(CC3=CC(=O)C=C(NCCC(=O)O)C3=O)[C@@H](C)CC[C@]12C", "MIC": 782}
    ]},
    {"tested_on": "HeLa", "test": "Induction of apoptosis in human HeLa cells assessed as accumulation at sub-G1 phase after 24 hrs using propidium iodide staining by flow cytometric analysis", "assay_type": "functional, cell-based", "details": "not given", "values": [
      {"smiles": "CC1=CCC[C@H]2[C@](C)(CC3=CC(=O)C=C(NCCC(=O)O)C3=O)[C@@H](C)CC[C@]12C", "Activity": "Active"}
    ]},
    {"tested_on": "A549", "test": "Cytotoxicity against human A549 cells assessed as cell survival after 72 hrs by MTT assay", "assay_type": "functional, cell-based", "details": "A549, 72 h", "summary_of_the_method": "(§1)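 Cells seeded (HeLa 2000, MDA-MB-453 3000, others 5000 per well), treated 24 h later (K562 after 2 h). Five double-diluted final concentrations, 200–12.5 μM, from 10 mM DMSO stocks, in RPMI-1640 with 10% FBS, pH 7.2, 72 h. MTT 4 h at 37 °C, SDS added, A570 read next day. Survival relative to medium control; IC50 from survival curves; triplicate; cisplatin positive control.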", "units": {"IC50": "µM"}, "values": [
      {"smiles": "CC1=CCC[C@H]2[C@](C)(CC3=CC(=O)C=C(NCCC(=O)O)C3=O)[C@@H](C)CC[C@]12C", "IC50": 26.9}
    ]},
    {"tested_on": "Micrococcus flavus", "test": "Antibacterial activity against Micrococcus flavus ATCC 10240 after 24 hrs by microbroth double dilution method", "assay_type": "functional", "details": "ATCC 10240, 24 h", "summary_of_the_method": "(§2)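 Microbroth double dilution in Mueller Hinton broth; compound stock 10 mg/mL in DMSO serially halved across rows. Wells inoculated with 10 μL culture at 10^6 cells/mL, incubated 37 °C for 24 h. Amikacin row as positive control, DMSO row as negative control. MIC taken as lowest concentration inhibiting bacterial growth.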", "units": {"MIC": "µM"}, "values": [
      {"smiles": "CC1=CCC[C@H]2[C@](C)(CC3=CC(=O)C=C(NCCC(=O)O)C3=O)[C@@H](C)CC[C@]12C", "MIC": 783}
    ]},
    {"tested_on": "Pseudomonas aeruginosa", "test": "Antibacterial activity against Pseudomonas aeruginosa ATCC 9027 after 24 hrs by microbroth double dilution method", "assay_type": "functional", "details": "ATCC 9027, 24 h", "summary_of_the_method": "as §2", "units": {"MIC": "µM"}, "values": [
      {"smiles": "CC1=CCC[C@H]2[C@](C)(CC3=CC(=O)C=C(NCCC(=O)O)C3=O)[C@@H](C)CC[C@]12C", "MIC": 783}
    ]},
    {"tested_on": "Proteus hauseri", "test": "Antibacterial activity against Proteus hauseri ATCC 13315 after 24 hrs by microbroth double dilution method", "assay_type": "functional", "details": "ATCC 13315, 24 h", "summary_of_the_method": "as §2", "units": {"MIC": "µM"}, "values": [
      {"smiles": "CC1=CCC[C@H]2[C@](C)(CC3=CC(=O)C=C(NCCC(=O)O)C3=O)[C@@H](C)CC[C@]12C", "MIC": 393}
    ]},
    {"tested_on": "MRC5", "test": "Cytotoxicity against human MRC5 cells assessed as cell survival after 72 hrs by MTT assay", "assay_type": "cell-based", "details": "MRC5, 72 h", "summary_of_the_method": "as §1", "units": {"IC50": "µM"}, "values": [
      {"smiles": "CC1=CCC[C@H]2[C@](C)(CC3=CC(=O)C=C(NCCC(=O)O)C3=O)[C@@H](C)CC[C@]12C", "IC50": 80.8}
    ]},
    {"tested_on": "HeLa", "test": "Induction of apoptosis in human HeLa cells assessed as accumulation at sub-G1 phase after 24 hrs in presence of caspase-3 inhibitor Z-DEVD-FMK using propidium iodide staining by flow cytometric analysis", "assay_type": "functional, cell-based", "details": "not given", "values": [
      {"smiles": "CC1=CCC[C@H]2[C@](C)(CC3=CC(=O)C=C(NCCC(=O)O)C3=O)[C@@H](C)CC[C@]12C", "Activity": "inactive"}
    ]},
    {"tested_on": "HeLa", "test": "Cytotoxicity against human HeLa cells assessed as cell survival after 72 hrs by MTT assay", "assay_type": "functional, cell-based", "details": "not given", "summary_of_the_method": "as §1", "units": {"IC50": "µM"}, "values": [
      {"smiles": "CC1=CCC[C@H]2[C@](C)(CC3=CC(=O)C=C(NCCC(=O)O)C3=O)[C@@H](C)CC[C@]12C", "IC50": 8.87}
    ]},
    {"tested_on": "HeLa", "test": "Cell cycle arrest in human HeLa cells assessed as accumulation at G2/M phase at IC50 after 24 hrs using propidium iodide staining by cytofluorometric analysis", "assay_type": "functional, cell-based", "details": "not given", "summary_of_the_method": "(§3)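 Trypsinized, fixed in ice-cold 70% ethanol then held at −20 °C at least one week. Treated with RNase 100 µg/mL at 37 °C 30 min, stained with PI 40 µg/mL at least 30 min. Flow cytometry on ≥10,000 cells.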", "values": [
      {"smiles": "CC1=CCC[C@H]2[C@](C)(CC3=CC(=O)C=C(NCCC(=O)O)C3=O)[C@@H](C)CC[C@]12C", "Activity": "Active"}
    ]},
    {"tested_on": "K562", "test": "Cytotoxicity against human K562 cells assessed as cell survival after 72 hrs by MTT assay", "assay_type": "functional, cell-based", "details": "K562, 72 h", "summary_of_the_method": "as §1", "units": {"IC50": "µM"}, "values": [
      {"smiles": "CC1=CCC[C@H]2[C@](C)(CC3=CC(=O)C=C(NCCC(=O)O)C3=O)[C@@H](C)CC[C@]12C", "IC50": 15.5}
    ]},
    {"tested_on": "Clostridium sporogenes", "test": "Antibacterial activity against Clostridium sporogenes ATCC 19404 after 24 hrs by microbroth double dilution method", "assay_type": "functional", "details": "ATCC 19404, 24 h", "summary_of_the_method": "as §2", "units": {"MIC": "µM"}, "values": [
      {"smiles": "CC1=CCC[C@H]2[C@](C)(CC3=CC(=O)C=C(NCCC(=O)O)C3=O)[C@@H](C)CC[C@]12C", "MIC": 393}
    ]},
    {"tested_on": "Micrococcus luteus", "test": "Antibacterial activity against Micrococcus luteus ATCC 4698 after 24 hrs by microbroth double dilution method", "assay_type": "functional", "details": "ATCC 4698, 24 h", "summary_of_the_method": "as §2", "units": {"MIC": "µM"}, "values": [
      {"smiles": "CC1=CCC[C@H]2[C@](C)(CC3=CC(=O)C=C(NCCC(=O)O)C3=O)[C@@H](C)CC[C@]12C", "MIC": 48.8}
    ]},
    {"tested_on": "MDA-MB-453", "test": "Cytotoxicity against human MDA-MB-453 cells assessed as cell survival after 72 hrs by MTT assay", "assay_type": "functional, cell-based", "details": "MDA-MB-453, 72 h", "summary_of_the_method": "as §1", "units": {"IC50": "µM"}, "values": [
      {"smiles": "CC1=CCC[C@H]2[C@](C)(CC3=CC(=O)C=C(NCCC(=O)O)C3=O)[C@@H](C)CC[C@]12C", "IC50": 3.31}
    ]},
    {"tested_on": "HeLa", "test": "Cell cycle arrest in human HeLa cells assessed as accumulation at G2/M phase at 2 time IC50 after 24 hrs using propidium iodide staining by cytofluorometric analysis", "assay_type": "functional, cell-based", "details": "not given", "summary_of_the_method": "as §3", "values": [
      {"smiles": "CC1=CCC[C@H]2[C@](C)(CC3=CC(=O)C=C(NCCC(=O)O)C3=O)[C@@H](C)CC[C@]12C", "Activity": "Active"}
    ]},
    {"tested_on": "HeLa", "test": "Induction of apoptosis in human HeLa cells assessed as accumulation at sub-G1 phase after 24 hrs in presence of caspase-8 inhibitor Z-IETD-FMK using propidium iodide staining by flow cytometric analysis", "assay_type": "functional, cell-based", "details": "not given", "values": [
      {"smiles": "CC1=CCC[C@H]2[C@](C)(CC3=CC(=O)C=C(NCCC(=O)O)C3=O)[C@@H](C)CC[C@]12C", "Activity": "inactive"}
    ]},
    {"tested_on": "Kocuria rhizophila", "test": "Antibacterial activity against Kocuria rhizophila ATCC 9341 after 24 hrs by microbroth double dilution method", "assay_type": "functional", "details": "ATCC 9341, 24 h", "summary_of_the_method": "as §2", "units": {"MIC": "µM"}, "values": [
      {"smiles": "CC1=CCC[C@H]2[C@](C)(CC3=CC(=O)C=C(NCCC(=O)O)C3=O)[C@@H](C)CC[C@]12C", "MIC": 393}
    ]},
    {"tested_on": "Artemia salina", "test": "Cytotoxicity in Brine shrimp assessed as nauplii mortality after 24 hrs", "assay_type": "organism-based", "details": "in vivo", "summary_of_the_method": "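Artemia salina eggs hatched in aerated tap water with dried yeast at 18–20 °C under illumination for 48 h, and freshly hatched nauplii were used. Compounds in DMSO (0.01–1 mg) were added to 950 µL artificial seawater containing 10–20 nauplii, with 5% final DMSO. After 24 h under illumination at room temperature, dead and surviving nauplii were counted and statistically analysed.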", "units": {"LC50": "ppm"}, "values": [
      {"smiles": "CC1=CCC[C@H]2[C@](C)(CC3=CC(=O)C=C(NCCC(=O)O)C3=O)[C@@H](C)CC[C@]12C", "LC50": 84.3}
    ]},
    {"tested_on": "Candida albicans", "test": "Antifungal activity against Candida albicans ATCC 10231 after 24 hrs by microbroth double dilution method", "assay_type": "functional", "details": "ATCC 10231, 24 h", "units": {"MIC": "µM"}, "values": [
      {"smiles": "CC1=CCC[C@H]2[C@](C)(CC3=CC(=O)C=C(NCCC(=O)O)C3=O)[C@@H](C)CC[C@]12C", "MIC": 195}
    ]},
    {"tested_on": "Staphylococcus aureus", "test": "Antibacterial activity against Staphylococcus aureus ATCC 6538 after 24 hrs by microbroth double dilution method", "assay_type": "functional", "details": "ATCC 6538, 24 h", "summary_of_the_method": "as §2", "units": {"MIC": "µM"}, "values": [
      {"smiles": "CC1=CCC[C@H]2[C@](C)(CC3=CC(=O)C=C(NCCC(=O)O)C3=O)[C@@H](C)CC[C@]12C", "MIC": 24.5}
    ]},
    {"tested_on": "Bacillus subtilis", "test": "Antibacterial activity against Bacillus subtilis ATCC 6633 after 24 hrs by microbroth double dilution method", "assay_type": "functional", "details": "ATCC 6633, 24 h", "summary_of_the_method": "as §2", "units": {"MIC": "µM"}, "values": [
      {"smiles": "CC1=CCC[C@H]2[C@](C)(CC3=CC(=O)C=C(NCCC(=O)O)C3=O)[C@@H](C)CC[C@]12C", "MIC": 393}
    ]},
    {"tested_on": "Escherichia coli", "test": "Antibacterial activity against Escherichia coli ATCC 25922 after 24 hrs by microbroth double dilution method", "assay_type": "functional", "details": "ATCC 25922, 24 h", "summary_of_the_method": "as §2", "units": {"MIC": "µM"}, "values": [
      {"smiles": "CC1=CCC[C@H]2[C@](C)(CC3=CC(=O)C=C(NCCC(=O)O)C3=O)[C@@H](C)CC[C@]12C", "MIC": 48.8}
    ]},
    {"tested_on": "HeLa", "test": "Induction of apoptosis in human HeLa cells assessed as accumulation at sub-G1 phase after 24 hrs in presence of caspase-9 inhibitor Z-LEHD-FMK using propidium iodide staining by flow cytometric analysis", "assay_type": "functional, cell-based", "details": "not given", "values": [
      {"smiles": "CC1=CCC[C@H]2[C@](C)(CC3=CC(=O)C=C(NCCC(=O)O)C3=O)[C@@H](C)CC[C@]12C", "Activity": "inactive"}
    ]},
    {"tested_on": "Salmonella enterica", "test": "Antibacterial activity against Salmonella enterica ATCC 13076 after 24 hrs by microbroth double dilution method", "assay_type": "functional", "details": "ATCC 13076, 24 h", "summary_of_the_method": "as §2", "units": {"MIC": "µM"}, "values": [
      {"smiles": "CC1=CCC[C@H]2[C@](C)(CC3=CC(=O)C=C(NCCC(=O)O)C3=O)[C@@H](C)CC[C@]12C", "MIC": 783}
    ]},
    {"tested_on": "not listed separately", "test": "Cytotoxicity against human Fem-X cells assessed as cell survival after 72 hrs by MTT assay", "assay_type": "functional, cell-based", "details": "not given", "summary_of_the_method": "as §1", "units": {"IC50": "µM"}, "values": [
      {"smiles": "CC1=CCC[C@H]2[C@](C)(CC3=CC(=O)C=C(NCCC(=O)O)C3=O)[C@@H](C)CC[C@]12C", "IC50": 20.2}
    ]},
    {"tested_on": "Saccharomyces cerevisiae", "test": "Antifungal activity against Saccharomyces cerevisiae ATCC 9763 after 24 hrs by microbroth double dilution method", "assay_type": "functional", "details": "ATCC 9763, 24 h", "units": {"MIC": "µM"}, "values": [
      {"smiles": "CC1=CCC[C@H]2[C@](C)(CC3=CC(=O)C=C(NCCC(=O)O)C3=O)[C@@H](C)CC[C@]12C", "MIC": 12.2}
    ]}
  ]
}
